The array DNA melting data of Ke et al. (doi:10.1101/2024.01.08.574731)

Columns and labels:
[1] = melting temperature; fluorescence melt of hairpins on a sequencing array, two-state fit, raised by 9.35 °C to match UV melts; conditions: sodium 0.088 M
Procedure, shortened: (§1)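 With Cy3 and quencher oligos annealed, library hairpins on a sequenced MiSeq flow cell were imaged for Cy3 fluorescence in 50 mM Na-HEPES pH 8.0, 25 mM NaCl, in 2.5 °C steps up to 60 °C. Melting temperature and folding enthalpy were derived from bootstrapped two-state fits of signals normalised to pre-quench Cy3 and to control constructs. Four replicates were combined by inverse variance, with fitted temperatures raised by 9.35 °C to match UV melts.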

[2] = folding enthalpy; higher = less favourable; fluorescence melt of hairpins on a sequencing array, two-state fit; conditions: sodium 0.088 M
Procedure, shortened: as §1

| Sequence | Tm [1] | folding enthalpy [2] |
| --- | --- | --- |
| GTGAGCGAAAGCTGCAC ((((((....))).))) | 48.7 °C | -13.8 kcal/mol |
| GTGAGCGAAAGCTGCCAC ((((((....)))..))) | 37.6 °C | -8.52 kcal/mol |
| GTGAGCGCGAAAGCGCAC (((..(((....)))))) | 52.2 °C | -11.1 kcal/mol |
| GTGAGCTCGAAAGAGCAC (((..(((....)))))) | 65 °C | -9.96 kcal/mol |
| GTGAGGCCGAAAGGCCAC (((..(((....)))))) | 50.3 °C | -11.7 kcal/mol |
| GTGAGGGGAAACCCTCAC (((((((....))))))) | 67.7 °C | -33.4 kcal/mol |
| GTGAGGGGAAACCCTCGC (.(((((....))))).) | 53.5 °C | -34 kcal/mol |
| GTGAGGGGAAACCTTCGC (.((.((....)).)).) | 33.6 °C | -21.5 kcal/mol |
| GTGAGTGGAAACACTTAC ((.((((....)))).)) | 44.8 °C | -28.8 kcal/mol |
| GTGAGTGGAAACATTCAC ((((.((....)).)))) | 43.9 °C | -33.9 kcal/mol |
| GTGAGTGGAAACGTTCAC ((((..(....)..)))) | 28.4 °C | -11.2 kcal/mol |
| GTGATAGGAAACTACCAC (((.(((....))).))) | 33.5 °C | -27.3 kcal/mol |
| GTGATATCGAAAGATCAC (((..(((....)))))) | 37.1 °C | -27.8 kcal/mol |
| GTGATCCGAAAGGAGCAC (((.(((....))).))) | 66.4 °C | -41.5 kcal/mol |
| GTGATCGAAAGATATCAC ((((((....)))..))) | 34.5 °C | -18 kcal/mol |
| GTGATCGAAAGATGCCAC ((((((....)))..))) | 24.4 °C | -11.5 kcal/mol |
| GTGATCGAAAGATTTCAC ((((((....)))..))) | 27.6 °C | -14.3 kcal/mol |
| GTGATCGGAAACGACCAC (((.(((....))).))) | 47.6 °C | -42 kcal/mol |
| GTGATCGGAAACGATCGC (.(((((....))))).) | 57.6 °C | -36.4 kcal/mol |
| GTGATGGAAACATCAC ((((((....)))))) | 56.7 °C | -41.8 kcal/mol |
| GTGATGGCGAAAGCCCAC (((..(((....)))))) | 41.2 °C | -14.6 kcal/mol |
| GTGATGGGAAACCATCAC (((((((....))))))) | 64.6 °C | -43.8 kcal/mol |
| GTGATGGGAAACTGTCAC ((((..(....)..)))) | 39.1 °C | -32.5 kcal/mol |

| Sequence | Tm [1] | folding enthalpy [2] |
| --- | --- | --- |
| GTGATTGCGAAAGCACAC (((..(((....)))))) | 38.1 °C | -14.4 kcal/mol |
| GTGCAACGAAAGTTACAC (((.(((....))).))) | 44.9 °C | -22.6 kcal/mol |
| GTGCAAGAAATTGCAC ((((((....)))))) | 56.6 °C | -36.2 kcal/mol |
| GTGCAAGCGAAAGCTCAC (((..(((....)))))) | 42.9 °C | -13.4 kcal/mol |
| GTGCAAGGAAACTCGCAC ((((.((....)).)))) | 45.1 °C | -31.7 kcal/mol |
| GTGCAAGGAAACTTGTGC (..((((....))))..) | 37.4 °C | -22.4 kcal/mol |
| GTGCACCGAAAGGTCCAC (((.(((....))).))) | 45.2 °C | -27.3 kcal/mol |
| GTGCACGAAAGTGCCCAC ((((((....)))..))) | 40.7 °C | -7.58 kcal/mol |
| GTGCACGAAAGTGCGCAC ((((((....)))..))) | 58 °C | -10.5 kcal/mol |
| GTGCACGAAAGTGCTCAC ((((((....)))..))) | 43.3 °C | -7.03 kcal/mol |
| GTGCAGAAATGCAC (((((....))))) | 57.1 °C | -25.6 kcal/mol |
| GTGCAGCCGAAAGGCCAC (((..(((....)))))) | 49.1 °C | -12.7 kcal/mol |
| GTGCAGCGAAAGCTACAC (((.(((....))).))) | 54.1 °C | -31 kcal/mol |
| GTGCAGGGAAACCTGCGC (.(((((....))))).) | 58.9 °C | -26.2 kcal/mol |
| GTGCATCGAAAGATCAC (((.(((....)))))) | 46.8 °C | -24.2 kcal/mol |
| GTGCATGAAAATGCAC ((((((....)))))) | 67 °C | -31.6 kcal/mol |
| GTGCATTCGAAAGAACAC (((..(((....)))))) | 23.8 °C | -7.63 kcal/mol |
| GTGCCAGAAATGGCAC ((((((....)))))) | 67.8 °C | -36.7 kcal/mol |
| GTGCCAGGAAACTAGCAC ((((.((....)).)))) | 43.2 °C | -28.2 kcal/mol |
| GTGCCCGAAAGGGATCAC ((((((....)))..))) | 40.3 °C | -13.2 kcal/mol |
| GTGCCCGAAAGGGCTCAC ((((((....)))..))) | 45.5 °C | -7.4 kcal/mol |
| GTGCCCGAAAGGGGGCAC ((((((....)))..))) | 69.1 °C | -22.2 kcal/mol |
| GTGCCCGAAAGGGTCAC ((((((....))).))) | 55 °C | -18.1 kcal/mol |

| Sequence | Tm [1] | folding enthalpy [2] |
| --- | --- | --- |
| GTGCCCGAAAGGGTGCAC ((((((....)))..))) | 55.3 °C | -14.6 kcal/mol |
| GTGCCCGGAAACGGGTAC ((.((((....)))).)) | 62.9 °C | -30 kcal/mol |
| GTGCCCGGAAACGGGTGC (..((((....))))..) | 53.9 °C | -21.9 kcal/mol |
| GTGCCCTCGAAAGAGCAC (((..(((....)))))) | 43 °C | -18.8 kcal/mol |
| GTGCCGACGAAAGTCCAC (((..(((....)))))) | 53.8 °C | -8.42 kcal/mol |
| GTGCCGCGAAAGCGTCAC (((.(((....))).))) | 61.7 °C | -29.1 kcal/mol |
| GTGCCTGCGAAAGCACAC (((..(((....)))))) | 55 °C | -7.25 kcal/mol |
| GTGCCTGGAAACAGACAC (((.(((....))).))) | 46.9 °C | -28.6 kcal/mol |
| GTGCCTGGAAACAGGTGC (..((((....))))..) | 48.9 °C | -23.2 kcal/mol |
| GTGCGAGGAAACCCACAC (((.(.(....).).))) | 24.6 °C | -10.4 kcal/mol |
| GTGCGAGGAAACTTGCAC ((((.((....)).)))) | 53.7 °C | -54 kcal/mol |
| GTGCGCACGAAAGTGCAC (((..(((....)))))) | 64 °C | -11.4 kcal/mol |
| GTGCGCCGAAAGGCACAC (((.(((....))).))) | 63.7 °C | -29 kcal/mol |
| GTGCGCGAAAGCGATCAC ((((((....)))..))) | 41 °C | -13.4 kcal/mol |
| GTGCGCGAAAGCGCCCAC ((((((....)))..))) | 43.3 °C | -6.88 kcal/mol |
| GTGCGCGAAAGCGTCAC ((((((....))).))) | 58.6 °C | -21 kcal/mol |
| GTGCGCGAAAGCGTCCAC ((((((....)))..))) | 36.4 °C | -9.9 kcal/mol |
| GTGCGCGGAAACGCGTGC (..((((....))))..) | 57 °C | -16.7 kcal/mol |
| GTGCGGGGAAACCTGCAC ((((.((....)).)))) | 58.7 °C | -29.3 kcal/mol |
| GTGCGGGGAAACTCGCGC (.(((.(....).))).) | 53.5 °C | -24 kcal/mol |
| GTGCTACGAAAGTAACAC (((.(((....))).))) | 46.7 °C | -32.7 kcal/mol |
| GTGCTACGAAAGTACAC (((.(((....)))))) | 45.3 °C | -25.5 kcal/mol |
